Screens from PubChem.
TAAR1 agonist – agonists of human TAAR1 | Q96RJ0 | CHO RD-HGA16 TAAR1, Fluo-8 calcium fluorescence; vehicle wells 0%, saturating PEA agonist 100% | activation, % at 3 µM | hit rate 0.99% among 360,000 | AID 624467;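 active = activation above the mean activation of all test compounds in the run plus 3 SD, cut at about 38% in these data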
Target sequence (Q96RJ0 whole entry, looked up): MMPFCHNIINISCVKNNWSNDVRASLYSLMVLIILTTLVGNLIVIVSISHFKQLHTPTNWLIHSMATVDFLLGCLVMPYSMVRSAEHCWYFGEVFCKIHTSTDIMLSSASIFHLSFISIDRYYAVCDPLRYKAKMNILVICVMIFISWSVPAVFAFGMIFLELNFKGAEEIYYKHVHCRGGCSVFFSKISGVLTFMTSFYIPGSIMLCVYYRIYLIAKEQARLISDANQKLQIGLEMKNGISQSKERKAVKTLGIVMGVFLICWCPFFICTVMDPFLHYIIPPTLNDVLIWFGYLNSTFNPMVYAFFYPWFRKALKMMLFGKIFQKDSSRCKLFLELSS
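test system = CHO RD-HGA16 cells carrying human TAAR1 plus Gα16 | schedule = 17-24 h seeding, 75 min 37 °C dye, 30 min RT | compound dosing = 3 µM single concentration | control set = DMSO and PEA EC100 | replicates = n 1 | signal = Fluo-8 fluorescence, 5 s baseline then 140 s kinetic read | measure = percent activation vs PEA EC100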
CHO parental Ca – signal in parental CHO cells, OX1R antagonist counter-screen; parental CHO-K1, ATP-induced calcium, Fluo-8 fluorescence; hit rate 0.63% among 330,000; AID 463079; inhibition, % at 5.6 µM;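 active = inhibition above that plate's mean sample inhibition plus 3 SD, cut at about 26% in these data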;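 note: 0% = ATP-challenged DMSO wells and 100% = DMSO wells without ATP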
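material = parental CHO cells | also added = ATP as calcium-mobilizing challenge | dosing = single point at 5.6 µM | detection = intracellular calcium via Fluo-8 no-wash fluorescent dye | read-out = % inhibition | benchmarks = low control ATP plus DMSO, high control DMSO only | repeats = one well per compound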
OX1R antag-1 – antagonists of human orexin 1 receptor (OX1R); inhibition, % at 6.6 µM; OX1R-expressing cells, FRET antagonist read-out; O43613; hit rate 1.8% among 330,000; AID 485270; in the data active = inhibition mostly above about 38%, no sharp cut-off; inactive = mostly below about 40%;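 note: 0% = agonist challenge alone and 100% = reference antagonist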
GalR3 antagonist – antagonists of human GalR3; hit rate 0.44% among 360,000; inhibition, % at 3 µM; HEK293 GalR3-CNG cAMP membrane potential fluorescence; galR3 body fused to GalR1 C-terminus; AID 651719; O60755;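 active = inhibition above the screen-wide average plus 3 SD, cut at about 13% in these data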;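 note: forskolin and galanin both at EC90 stimulate the cells; cAMP rise reported by CNG channel membrane potential dye signal; 0% = forskolin plus galanin with DMSO and 100% = forskolin alone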
TAAR1 antag – antagonists of human TAAR1; Q96RJ0; CHO RD-HGA16 TAAR1, Fluo-8 calcium fluorescence, antagonist; inhibition, % at 3 µM; hit rate 1.5% among 360,000;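 active = inhibition above a per-plate cutoff, the mean inhibition of test compounds on that plate plus 3 SD, cut at about 49% in these data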;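 note: 0% = DMSO plus EC80 beta-PEA response and 100% = DMSO alone without agonist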
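System: RD-HGA16 CHO cells with stable hTAAR1 and Gα16 | Probe or stimulus: EC80 β-phenethylamine stimulus | Dosing: 3 µM, single point | Times: Dye loading 75 min at 37 °C, then 30 min room temperature | Measured by: Fluo-8 calcium-sensitive fluorescence | Read-out basis: % inhibition of agonist calcium response | Replicates: n of 1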
OX1R antag-2 – blocks the human orexin 1 receptor; O43613; CHO/OX1R cells, Fluo-8 calcium fluorescence, orexin A; inhibition, % at 5 µM; hit rate 0.43% among 330,000; AID 434989;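 active = inhibition above its plate's threshold, mean inhibition of all tested compounds on the plate plus 3 SD, cut at about 37% in these data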;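 note: 0% = orexin A challenge wells and 100% = SB-334867-A antagonist wells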
Starred values were filed as active, the others as inactive; · = no result shown. Only some compounds are listed: those with a hit (about 4.2% of all), similar ones and a draw of the others.

SMILES	TAAR1 agonist	CHO parental Ca	OX1R antag-1	GalR3 antagonist	TAAR1 antag	OX1R antag-2
CCN(CC)S(=O)(=O)c1ccc(C)c(NCC(=O)Nc2ccc(C#N)c(Cl)c2)c1	14	56*	17	-11	26	33
C=C(C)C(Cc1c(OC)ccc(C(=O)/C=C/c2ccc(O)cc2)c1O)OO (stereo unspecified)	7	-2	8	-7	54*	8
COc1ccc(C(=O)CN2CCCCC2)cc1	8	11	8	-6	-3	-18
CCCCCn1c(=O)c(C(=O)Nc2ccccc2S(N)(=O)=O)c(O)c2ccccc21	4	-25	35	-4	-7	-25
Cc1nc2ccccc2c(=O)n1-c1ccccc1[N+](=O)[O-]	5	-2	15	-3	4	3
COC(=O)C1=C(c2ccc(OCc3ccccc3)cc2)C[C@@H]2CC[C@H]1N2C(=O)NCc1ccc2c(c1)OCO2	-1	·	·	-4	5	·
CC1CC(C)CN(CC(=O)c2ccc(OC(F)F)cc2)C1 (stereo unspecified)	42*	-6	16	-3	-31	-10
CN(C)C(Cc1ccccc1)C(=O)c1ccccc1 (stereo unspecified)	6	-21	12	-2	-12	-12
CCCCn1c(=O)c(C(=O)Nc2ncccc2C)c(O)c2ccccc21	55*	-11	-1	-8	7	-19
COC1C(O)C(C)OC(OC2CCC3(C)C(CCC4C3C(O)CC3(C)C(C5=CC(=O)OC5)CCC43O)C2)C1O (stereo unspecified)	2	·	·	28*	-13	·
O=C1CC(c2ccccc2)CC(O)=C1C=NCCN1CCN(C(=O)Cc2ccccc2)CC1 (stereo unspecified)	7	-10	9	0	10	-14
C=CCn1c(O)c(/C=C2\C=Nc3ccccc32)c(=O)[nH]c1=O	1	-10	2	-6	10	1
O=P(Nc1ccccc1)(Nc1ccccc1)Oc1cccc(Cl)c1	14	-16	1	0	52*	2
Cc1ccc(C(=O)N[C@@H](C)CN2C3=NC[C@@H](Cc4ccccc4)N3C[C@H]2Cc2ccc(O)cc2)cc1Br	2	-11	6	-5	2	-3
CCC1CN1P(=S)(N1CC1CC)N1CC1CC (stereo unspecified)	5	·	·	-1	-19	·
CCOc1cc2c(cc1OCC)-n1cccc1C(c1ccc(OC)cc1)NC2 (stereo unspecified)	22	0	10	-14	2	-22
O=C(CSC1c2ccccc2-c2ccccc21)N/N=C/c1ccccc1C(=O)O	7	5	54*	0	1	-1
O=C(NCCN1CCC2(CC1)C(=O)NCN2c1cccc(F)c1)c1ccc2ccccc2c1	83*	·	·	-11	106*	·
COC(=O)C1=C(c2cc3ccccc3o2)C[C@@H]2CC[C@H]1N2C(=O)NCc1ccc(C(F)(F)F)cc1	5	-22	31	-5	1	-30
COc1cc(OC)c(OC)cc1CNCCc1ccc2c(c1)OCO2	2	-12	13	-8	-5	-30
CC12CCC(O)CC1CCC1C2CCC2(C)C(C3=CC(=O)OC3)CCC12O (stereo unspecified)	3	·	·	30*	0	·
O=P(Oc1ccc(-c2ccccc2)cc1)(N1CC1)N1CC1	1	·	·	-4	-10	·
C[C@]12CC[C@H](O)C[C@H]1CC[C@@H]1[C@@H]2CC[C@]2(C)[C@@H](C3=CC(=O)OC3)CC[C@]12O	3	-9	18	26*	-4	-8
COc1cc2c(cc1OC)CN(c1ccc([N+](=O)[O-])c(C(F)(F)F)c1)CC2	4	30	48*	-2	36	-7
CCOc1ccc(Cl)cc1CNCCc1ccc(F)cc1	15	-28	9	-9	-6	-35
Cc1cccc(OP(=O)(Nc2cccnc2)Oc2cccc(C)c2)c1	10	-26	12	-3	39	-36
